Where no end group is shown, it is not given here.
Key:
[1] = test system: diet-induced obese (DIO) mice; assay: GLP-1; format: in vivo, C57BL/6J male mice; details: continuous infusion for up to 16 weeks
Outline: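 Mice were started on high-fat diet at 6–10 weeks of age and fed it for 7–22 weeks. At 13–28 weeks of age they were randomized by body weight and given osmotic minipumps delivering vehicle (0.154 mol/L NaCl/0.2% human serum albumin) or test compound at 50–70 nmol/kg/day for […]. Body weight was recorded weekly and food intake twice weekly. Fat and lean mass were measured by DXA at week 15. n = 6 per group.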

Dpp4 = details: cited from earlier work

Row | Substance | adverse effects [1] | time of cleavage in vivo by Dpp4 to GLP-1(9-36)amide (Dpp4)
1 | LVKGR-NH2 [GLP-1(32-36)amide] | No adverse effects | –
2 | GLP-1(7-36)amide | – | 1 to 2 min
